The results in this text go back to ChEMBL document CHEMBL3576775 (Eur J Med Chem, 2015).

Calls of active or inactive are those of the source. The calls are words filed in the database; no cut-off is given here. Some results are limits rather than exact numbers.

In data set [1] the test system is Mus musculus. The data set is described as follows: Anti-inflammatory activity against Swiss albino mouse assessed as reduction in paw thickness at 10 mg/kg, ip administered 30 mins prior to dextran injection measured after 4 hrs by vernier calliper analysis relative to control. It is filed as functional. The method, boiled down: (§1)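 Swiss albino mice, 5 per group. […] Paw thickness measured by vernier calipers at 1, 2, 3, 4, 6 and 24 h. Reduction expressed relative to control; mean ± SEM.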

Data set [2] relates to Mus musculus. As to the kind of experiment: Anti-hyperalgesic activity against Swiss albino mouse assessed as reduction in paw lickings at 10 mg/kg, ip administered 30 mins prior to capsaicin injection relative to control. It is filed as functional. The gist of the method:
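Swiss albino mice, 5 per group; compound given i.p. 30 min before 20 μL capsaicin injected into plantar surface of right hind paw. […] Paw lickings and twitchings counted over 10 min after capsaicin as hyperalgesia indicator; mean ± SEM, one-way ANOVA with Tukey's test versus control.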

Data set [3] deals with Mus musculus. As to the kind of experiment: Anti-inflammatory activity against Swiss albino mouse assessed as reduction in paw thickness at 5 mg/kg, ip administered 30 mins prior to dextran injection measured after 4 hrs by vernier calliper analysis relative to control. Type of data set: functional. The gist of the method: as §1
The subject of data set [4] is Mus musculus. The data set is described as follows: Anti-hyperalgesic activity against Swiss albino mouse assessed as reduction in paw lickings at 5 mg/kg, ip administered 30 mins prior to capsaicin injection relative to control. It is filed as functional.
Data set [5] has as its system Mus musculus. As to the kind of experiment: Acute toxicity against Swiss albino mouse assessed as histological changes in liver at 5 to 300 mg, po measured after 14 days. Type of data set: organism-based. The following applies: in vivo, 336 h. The gist of the method: (§2)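 Oral single doses of 5 mg, 50 mg and 300 mg to mice in three groups of three. Observed continuously for 4 h for signs of toxicity, then at regular intervals over the first 24 h and once daily for 14 days. Animals sacrificed at day 14; histology of liver, kidney and heart.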

Data set [6] has as its system Mus musculus. As to the kind of experiment: Acute toxicity against Swiss albino mouse assessed as histological changes in kidney at 5 to 300 mg, po measured after 14 days. Type of data set: organism-based. The following applies: in vivo, 336 h. The method, boiled down:
as §2

Data set [7] concerns Mus musculus. The data set is described as follows: Acute toxicity against Swiss albino mouse assessed as histological changes in heart at 5 to 300 mg, po measured after 14 days. It is filed as organism-based. The settings on record: in vivo, 336 h. The method, boiled down: as §2
The subject of data set [8] is Mus musculus. As to the kind of experiment: Acute toxicity against Swiss albino mouse assessed as lesser inflammatory cells and decreased area of necrosis in stomach at 5 to 300 mg, po measured after 14 days. The following applies: in vivo, 336 h. Type of data set: organism-based.
Data set [9] is described as follows: Inhibition of soyabean 5-LOX using arachidonic acid as substrate by microplate scanning spectrophotometer analysis. On the set-up: species or system Glycine max. The method, boiled down: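 Soybean lipoxygenase in assay buffer was mixed with compound (DMSO solutions at 0.01 to 100 μM, 1:10 into enzyme solution). Reaction started with arachidonic acid; plate shaken 5 min, chromogen added, shaken 5 min, read at 490 nm. Blanks and positive controls included. Duplicates, deviation <5%, averaged; percent inhibition calculated from activity.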

In data set [10] the target is T1, Prostaglandin G/H synthase 1 (Ovis aries, UniProt P05979).
T1 sequence (P05979 whole entry): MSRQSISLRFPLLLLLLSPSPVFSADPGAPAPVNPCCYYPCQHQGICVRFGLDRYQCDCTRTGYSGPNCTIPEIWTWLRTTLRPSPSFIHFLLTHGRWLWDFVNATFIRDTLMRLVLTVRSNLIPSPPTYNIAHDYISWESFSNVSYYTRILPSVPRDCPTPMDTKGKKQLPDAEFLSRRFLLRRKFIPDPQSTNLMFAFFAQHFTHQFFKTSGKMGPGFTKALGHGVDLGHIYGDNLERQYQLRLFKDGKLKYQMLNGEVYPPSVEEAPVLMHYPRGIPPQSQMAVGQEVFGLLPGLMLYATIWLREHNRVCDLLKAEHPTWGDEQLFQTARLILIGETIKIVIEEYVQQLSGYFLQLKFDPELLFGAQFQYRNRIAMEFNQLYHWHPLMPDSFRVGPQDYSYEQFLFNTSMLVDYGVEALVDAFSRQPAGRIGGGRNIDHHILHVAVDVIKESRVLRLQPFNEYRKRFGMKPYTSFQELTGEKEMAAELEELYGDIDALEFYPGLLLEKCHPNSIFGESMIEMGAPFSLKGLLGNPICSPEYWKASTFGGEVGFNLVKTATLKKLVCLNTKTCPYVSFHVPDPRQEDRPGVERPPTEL
The data set is described as follows: Inhibition of ovine COX-1 assessed as PGF2alpha formation using arachidonic acid as substrate pretreated with compound for 20 mins prior to substrate addition by spectrophotometric analysis.

Data set [11] is described as follows: Competitive inhibition of soyabean 5-LOX by UV-Visible spectrophotometry. On the set-up: species or system Glycine max.
Data set [12] concerns the target T2, Prostaglandin G/H synthase 2 (Homo sapiens, UniProt P35354).
T2 sequence (P35354 whole entry): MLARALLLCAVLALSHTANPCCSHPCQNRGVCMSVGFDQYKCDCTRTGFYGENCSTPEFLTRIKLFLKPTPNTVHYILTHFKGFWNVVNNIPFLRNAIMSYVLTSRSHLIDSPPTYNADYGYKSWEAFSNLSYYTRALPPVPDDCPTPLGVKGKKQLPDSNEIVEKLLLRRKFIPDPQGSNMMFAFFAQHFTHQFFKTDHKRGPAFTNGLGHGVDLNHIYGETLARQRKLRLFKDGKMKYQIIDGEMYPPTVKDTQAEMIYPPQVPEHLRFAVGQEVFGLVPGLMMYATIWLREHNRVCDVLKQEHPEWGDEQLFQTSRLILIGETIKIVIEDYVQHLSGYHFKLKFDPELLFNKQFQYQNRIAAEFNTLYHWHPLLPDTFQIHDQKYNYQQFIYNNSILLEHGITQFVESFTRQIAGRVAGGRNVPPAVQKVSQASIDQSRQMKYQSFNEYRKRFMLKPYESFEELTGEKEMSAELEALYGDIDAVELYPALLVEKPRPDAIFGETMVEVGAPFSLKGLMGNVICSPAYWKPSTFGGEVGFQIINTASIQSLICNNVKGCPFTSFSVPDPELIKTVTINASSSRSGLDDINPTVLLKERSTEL
The data set is described as follows: Competitive inhibition of human recombinant COX-2 by UV-Visible spectrophotometry. The method, boiled down: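 Double reciprocal plot from UV-vis absorbance change at the maximum. Arachidonic acid in HEPES:DMSO (1:1) added in 5 µl increments (each giving 50 µM final) to a fixed enzyme concentration. Repeated with inhibitor at fixed 10 µM and 20 µM. Type of inhibition taken from where the extrapolated trails meet; also from IC50 versus Ki comparison.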

Data set [13] concerns Glycine max. As to the kind of experiment: Competitive inhibition of soyabean 5-LOX using arachidonic acid as substrate by double reciprocal plot analysis. The method, boiled down:
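Arachidonic acid in HEPES:DMSO (1:1) at 2 mM, added in 5 μL increments (50 μM final each) to fixed enzyme. Change in substrate absorbance at maxima plotted double-reciprocally, without inhibitor and with 10 μM or 20 μM inhibitor; intersection of the extrapolated lines indicates inhibition type.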

Data set [14] concerns Mus musculus. The data set is described as follows: Anti-hyperalgesic activity against Swiss albino mouse assessed as reduction in paw lickings at 5 mg/kg, ip administered 30 mins prior to capsaicin injection and 30 mins after 200 ug misoprostol injection. Type of data set: functional, organism-based. The method, boiled down: (§3)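 Mice (5 per group, 7 groups), all treatments i.p. Misoprostol (200 μg) or substance P (10 μg) given 30 min before test compound (5 mg Kg⁻¹); capsaicin (20 μL) injected into right hind paw plantar surface 30 min later. Controls received normal saline. Paw lickings counted over 10 min after capsaicin.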

Data set [15] deals with Mus musculus. As to the kind of experiment: Anti-hyperalgesic activity against Swiss albino mouse assessed as reduction in paw lickings at 5 mg/kg, ip administered 30 mins prior to capsaicin injection and 30 mins after 10 ug substance-P injection. It is filed as functional, organism-based. The gist of the method:
as §3

The test system of data set [16] is Glycine max.
Data set [17] has as its target T3, Prostaglandin G/H synthase 2 (Homo sapiens) (UniProt P35354).
T3 sequence (whole entry): T2 sequence (P35354 whole entry)

In the case of `O=C(O)Cc1ccccc1Nc1c(Cl)cccc1Cl` [DICLOFENAC], the inhibition in vivo – broadly, the percentage by which the read-out fell short of the control – at 10 mg/kg in data set [1] came out at 42%; in [2], 90%.
With `Cc1ccc(S(=O)(=O)n2cc(C(=O)C(=O)N[C@@H](Cc3c[nH]c4ccccc34)C(=O)NCC(=O)O)c3ccccc32)cc1`, the inhibition in vivo at 5 mg/kg in [3] was 47%; in data set [4], 96%. Also, the inhibition in vivo at 10 mg/kg in data set [1] turned out to be 49%. Moreover, the Activity entry in data set [5], in data set [6], in data set [7] and in [8] was “Non-toxic” throughout. The IC50 – broadly, the concentration that inhibits the measured activity by half – came out at 2 nM in data set [9] and 2.21 µM in data set [10]. The inhibition constant (Ki) (in general, the equilibrium dissociation constant of an inhibitor or competing ligand from its target) is 42 nM in data set [11] and 109 nM in data set [12]. The inhibition entry in data set [13] and in data set [14] was “Active” throughout. Moreover, the inhibition entry in data set [15] is “inactive”. The Ka in [16] was 3.36 ×10⁶ /M; in data set [17] it was 3.29 ×10⁵ /M.
Turning to `Cc1ccc(S(=O)(=O)n2cc(C(=O)C(=O)N[C@@H](Cc3cnc[nH]3)C(=O)N[C@@H](CCC(=O)O)C(=O)O)c3ccccc32)cc1`, the results for the inhibition in vivo at 5 mg/kg in [3] and in data set [4] were 45% and 95%, respectively. Also, in data set [1], the inhibition in vivo at 10 mg/kg was 48%. Also, the figures for the IC50 in data set [9] and in data set [10] were 80 nM and 12.9 µM, respectively. Further, the inhibition constant Ki in [11] worked out at 536 nM; in data set [12] it was 12 nM. For the same molecule, the inhibition result in data set [13] and in data set [14] was “Active” throughout. Further, the inhibition result in data set [15] is “inactive”. For the same molecule, the Ka in data set [16] worked out at 1.99 ×10⁵ /M; in data set [17], 7.76 ×10⁵ /M.
Turning to `Cc1ccc(S(=O)(=O)n2cc(C(=O)C(=O)NCC(=O)NCC(=O)O)c3ccccc32)cc1`, the inhibition in vivo at 5 mg/kg in data set [4] worked out at 90%. Also, the IC50 was 5 nM in [9] and over 100 µM in [10]. For the same molecule, the values for the inhibition constant (Ki) in data set [11] and in data set [12] were 232 nM and 3120 nM, respectively. Moreover, the inhibition result in data set [13] is “Active”. The Ka in data set [16] was 2.99 ×10⁵ /M; in data set [17] it was 1.9 ×10³ /M.
Take `Cc1ccc(S(=O)(=O)n2cc(C(=O)C(=O)NCC(=O)N[C@@H](Cc3c[nH]c4ccccc34)C(=O)O)c3ccccc32)cc1`: in data set [4], the inhibition in vivo at 5 mg/kg was determined as 88%. In addition, the inhibition in vivo at 10 mg/kg in data set [2] is 96%. Also, the IC50 was determined as 4 nM in data set [9] and 43.5 µM in data set [10]. The Ki came to 64 nM in data set [11] and 5 nM in data set [12]. Also, in data set [13], the inhibition entry is “Active”. Further, the Ka in [16] turned out to be 2.06 ×10⁶ /M; in data set [17], 3.25 ×10⁶ /M.
